Compound activity (PubChem)
The entries come from a sample that favours hits as a whole.
Redox H2O2 prof = compounds producing H2O2 with reducing agent – biochemical, NIH compound library profiling, artefact control for MLSCN library redox annotation, primary screen. actives 0.03% (n = 200,000). DTT-dependent redox cycling H2O2, phenol red/HRP absorbance; 100% = 100 µM peroxide control, 0% = buffer. activation, % at 10 µM;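 active means activation of at least 50% relative to the plate's high and low controls in the primary single-dose screen; inactive means activation below 50%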;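 further: compound incubated with DTT at 0.8 mM final as the reducing agent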
Diaph act CS = compounds boosting diaphorase resazurin reduction – biochemical, uHTS, resorufin fluorescence, counter-screen for diaphorase-coupled primary assays, primary screen; activation factor at 20 µM; Diaphorase/resazurin coupled assay, 16 min; stronger effect = higher value; 1 = vehicle wells, 0 = NADH-free wells; AID 1229, 2008; actives 0.005% (n = 190,000);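 active means diaphorase activity raised at least twofold by the compound at 20 µM; inactive means activation factor below 2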
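Material: purified diaphorase enzyme from Clostridium kluyveri / Medium: HEPES pH 7.4 buffer with MgCl2 and Tween 20 / Schedule: enzyme reaction of 16 min at room temperature / Measured by: resorufin fluorescence, excitation 544 nm, emission 590 nm / Evaluation: rise in resorufin formation, marking diaphorase activation or chemical reduction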
G6PDH counter = L. mesenteroides G6PDH inhibitors, counter-screen for G6PDH-coupled screening assays, biochemical, Leuconostoc mesenteroides enzyme. AID 1020, 2008. Purified L. mesenteroides G6PDH, diaphorase/resazurin coupled fluorescence, 45 min. actives 0.12% (n = 200,000). inhibition, % at 5 µM. glucose-6-phosphate dehydrogenase [Leuconostoc mesenteroides]
L major viab = Leishmania major promastigote growth inhibition, primary screen; inhibition, % at 10 µM; actives 9% (n = 200,000); Leishmania major promastigotes, resazurin fluorescence viability;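 further: promastigotes grown with compound for 44 hours at 28 °C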
PfGluPho inh = PfG6PD enzyme inhibitors, primary screen, biochemical, fluorescence intensity, uHTS | glucose-6-phosphate dehydrogenase-6-phosphogluconolactonase (Plasmodium falciparum 3D7) | PfGluPho enzyme, NADPH resazurin-diaphorase fluorescence | inhibition, % at 20 µM | actives 0.78% (n = 350,000) | AID 504690, 2011;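 active means inhibition reaching at least a set limit at 20 µM in the primary screen, cut at about 59% in these data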;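 further: 0% = DMSO wells with substrate and 100% = DMSO wells lacking glucose-6-phosphate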
Diaph inh CS = diaphorase inhibitors and chemical oxidizers, primary screen, counter-screen for diaphorase-coupled primary assays, biochemical, uHTS, resorufin fluorescence; AID 1217, 2008; diaphorase resazurin-to-resorufin fluorescence, NADH, 16 min; bacterial (C. kluyveri) enzyme, not human; inhibition, % at 20 µM; actives 0.69% (n = 190,000);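 active means primary screen inhibition at 20 µM above a set limit, cut at about 50% in these data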;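 further: plate controls were DMSO with full reaction for no effect and wells lacking NADH for full effect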
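System: Bacterial diaphorase enzyme (C. kluyveri) | Incubation: 16-min room-temperature incubation before reading | Benchmarks: No-NADH positive control and DMSO neutral control | Measured by: Resorufin fluorescence 544/590 nm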
PfG6PD confirm = PfG6PD inhibitors, hit retest, confirmation, biochemical, fluorescence intensity, single concentration. shares compounds with PfGluPho inh. inhibition, % at 20 µM. AID 504753, 2011. actives 34% (n = 2,400). recombinant PfGluPho, NADPH-diaphorase-resazurin fluorescence;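 active means inhibition of at least 50% at 20 µM in any single replicate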;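 further: 0% = DMSO with substrate and 100% = DMSO lacking glucose-6-phosphate substrate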
Diaph ctr 10uM = diaphorase inhibitors and chemical oxidizers, confirmation, counter-screen for P. falciparum G6PD inhibitor project, biochemical, fluorescence intensity, 10 µM NADPH; actives 39% (n = 820); inhibition, % at 20 µM; diaphorase-coupled resazurin reduction, NADPH 10 uM; shares compounds with PfGluPho inh;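 active means average inhibition reaching 50% or more with the compound at 20 µM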;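 further: resorufin red fluorescence formed as diaphorase reduces resazurin using NADPH; 0% = DMSO with enzyme and 100% = DMSO without enzyme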
Diaphorase 30uM = diaphorase inhibitors and chemical oxidizers, confirmation, counter-screen for P. falciparum G6PD inhibitor project, biochemical, fluorescence intensity, 30 µM NADPH. AID 504863, 2011. inhibition, % at 20 µM. Diaphorase/resazurin coupled assay, resorufin fluorescence. actives 29% (n = 820). shares compounds with PfGluPho inh;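 active means inhibition averaging 50% or more, tested at 20 µM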;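 further: 0% = DMSO with enzyme and 100% = DMSO wells lacking diaphorase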
* = called active by the depositor; . = no result shown; ! = a repeat was not active. Unless noted, no stated cut-off is given here; in the data, active means inhibition above about 50%; inactive means the rest.

SMILES	Redox H2O2 prof	Diaph act CS	G6PDH counter	L major viab	PfGluPho inh	Diaph inh CS	PfG6PD confirm	others
Cn1c(=O)c2c(nc(SCC(=O)N3CCCc4ccccc43)n2C)n(C)c1=O	-3	.	.	3	.	.	.
Cc1ccc(-c2[nH]ncc2/C=N/n2c(COc3ccccc3)nc3ccccc3c2=O)cc1	1	0.9	-14	41	-5	13	.
COC(=O)c1ccc(NCc2c(O)ccc(O)c2Br)cc1Cl	.	.	.	.	104*	.	39
CCN1CCN(Cc2ccc(NC(=O)c3ccc(C)c(/C=C/c4cnc(Nc5cc(N6CCNCC6)nc(C)n5)cn4)c3)cc2C(F)(F)F)CC1	.	.	.	.	66*!	.	31
Cc1ccc(S(=O)(=O)/N=C2\C=C(NS(=O)(=O)c3ccccc3)C(=O)c3ccccc32)c(C)c1	.	.	.	.	6	.	.
O=C(Nc1ccncc1)c1cc2ccccc2cc1O	.	.	.	.	68*	.	43
c1ccc(-c2n[nH]c(-c3ccccn3)n2)cc1	0	0.8	19	3	-22	20	.
CCOC(=O)c1c(C)[nH]c(C)c1C(=O)COC(=O)c1ccc(S(=O)(=O)N(CC)CC)cc1	-3	0.8	-4	5	14	21	.
Cc1ccc(NC(=O)CN2CCC(NC(=O)Cc3ccccc3)CC2)cc1C	-5	0.9	6	-3	-8	10	.
O=[N+]([O-])c1cccnc1Nc1ccc(Cl)cc1	.	.	.	.	7	.	.
Cc1c2ccncc2cc2c1[nH]c1ccccc12	.	.	.	.	72*	.	18
Cc1cc(C)c2[nH]c(C(=O)Nc3ccc4c(c3)OCO4)cc2c1	.	.	.	.	61*	.	3
O=S(=O)(Nc1ccccc1F)c1cccc(NC(=S)NCCN2CCOCC2)c1	.	.	.	.	96*	.	77*	Diaph ctr 10uM=-1;Diaphorase 30uM=-10
CC(=O)OCC(=O)C1(O)CCC2C3CC(C)C4=CC(=O)C=CC4(C)C3=CCC21C (stereo not given)	.	.	.	.	61*	.	40
Nc1[nH]c(=O)[nH]c(=O)c1N=Cc1ccccc1	.	.	.	.	131*	.	98*	Diaph ctr 10uM=16;Diaphorase 30uM=3
COc1ccc(NC2CCCN(Cc3cccc4cnccc34)C2)cc1OC (stereo not given)	.	.	.	.	65*	.	58*	Diaph ctr 10uM=10;Diaphorase 30uM=2
CC(Sc1ccc(S(=O)(=O)N2CCCCCC2)cn1)C(N)=O (stereo not given)	.	.	.	.	-12	.	.
c1ccc(Nc2nc(N3CCCC3)nc(N3CCCC3)n2)cc1	-1	0.8	0	38	7	18	.
O=C(O)c1ccc(NC(=S)NC(=O)c2cncc(Br)c2)cc1	.	.	.	.	-10	.	.
O=C(Nc1ccc(Cl)c([N+](=O)[O-])c1)c1ccncc1	0	0.9	8	19	2	10	.
CCS(=O)(=O)c1ccc2oc(Nc3ccc(C(C)C)cc3)nc2c1	0	0.9	-2	-3	74*	12	43
Cc1cc(Nc2ccc(Cl)cc2)nc(NCc2ccccc2)n1	0	0.9	-8	100*	60*	9	-27
O=C1Nc2ccc(Br)cc2C1(O)c1ccc(F)cc1 (stereo not given)	.	.	.	.	9	.	.
COc1ccccc1CNS(=O)(=O)c1c(C)[nH]c(C)c1C(=O)N1CCCC1	.	.	.	.	-3	.	.
O=C(Nc1sc2c(c1C(=O)O)CCC2)c1ccc(F)cc1	1	0.9	-4	1	91*	11	54*	Diaph ctr 10uM=42;Diaphorase 30uM=39
SMILES	Redox H2O2 prof	Diaph act CS	G6PDH counter	L major viab	PfGluPho inh	Diaph inh CS	PfG6PD confirm	others
COC(=O)C1=C(CCc2ccccc2)NC(=O)NC1c1ccc([N+](=O)[O-])cc1 (stereo not given)	.	.	.	.	-3	.	.
Cc1cc(C)nc(SSc2nc(C)cc(C)n2)n1	.	.	.	.	65*	.	64*	Diaph ctr 10uM=-5;Diaphorase 30uM=-14
C[C@@H](C(=O)OCC(=O)c1ccc(F)c(F)c1)N1C(=O)C2CCCCC2C1=O (stereo not given in full)	.	.	.	.	7	.	.
CC1=CC(=NOC(=O)/C=C/c2ccccc2)C=C(C)C1=O	-4	0.9	15	101*	75*	14	61*	Diaph ctr 10uM=28;Diaphorase 30uM=27
COc1ccc2c(c1OC)C(=O)N1N=C(c3ccc(Br)cc3)CC21 (stereo not given)	0	1	-1	17	6	1	.
CCOc1ccccc1/C=N/NC(=O)c1c(C)nc2ccc(Br)cn12	.	.	.	.	123*	.	98*	Diaph ctr 10uM=93*;Diaphorase 30uM=97*
O=[N+]([O-])c1ccc(Oc2cccc3cccnc23)c([N+](=O)[O-])c1	0	0.8	-1	30	119*	20	95*	Diaph ctr 10uM=85*;Diaphorase 30uM=75*
COc1ccc2[nH]cc(CCN=C3SCC(=O)N3C)c2c1	0	1.1	2	-4	-4	-7	.
CCN1CCN(C(CNS(=O)(=O)c2ccc(Cl)cc2)c2cccnc2)CC1 (stereo not given)	.	.	.	.	-3	.	.
COc1cccc(-n2c(SCC(N)=O)nnc2-c2c[nH]c3ccccc23)c1	-1	1	16	1	34	-4	.
COc1ccc(Cl)cc1NC(=O)C1CSC(c2ccncc2)=N1 (stereo not given)	-1	0.9	18	18	17	11	.
CN1[C@@H]2CC[C@H]1CC(OC(=O)C(CO)c1ccccc1)C2 (stereo not given in full)	0	0.9	12	-6	-21	7	.
O=c1cc(-c2ccccc2Cl)oc2c(NS(=O)(=O)c3cccs3)ccc(O)c12	.	.	.	.	-32	.	.
